Source: ChEMBL document CHEMBL4257478, “Design, synthesis and evaluation of (R)-3-(7-(methyl(7H-pyrrolo[2,3-d]pyrimidin-4-yl)amino)-5-azaspiro[2.4]heptan-5-yl)-3-oxopropanenitrile as a JAK1-selective inhibitor” (Medchemcomm, 2018)

Tests used:
[1] = biological target: Tyrosine-protein kinase JAK1 (Homo sapiens, UniProt P23458); test: Inhibition of human JAK1 using GEEPLYWSFPAKKK as substrate after 40 mins in presence of [gamma-33P-ATP] by scintillation counting method
[2] = biological target: T1, Tyrosine-protein kinase JAK2 (Homo sapiens, UniProt O60674); test: Inhibition of human JAK2 using KTFCGTPEYLAPEVRREPRILSEEEQEMFRDFDYIADWC as substrate after 40 mins in presence of [gamma-33P-ATP] by scintillation counting method
T1 sequence (O60674 whole entry): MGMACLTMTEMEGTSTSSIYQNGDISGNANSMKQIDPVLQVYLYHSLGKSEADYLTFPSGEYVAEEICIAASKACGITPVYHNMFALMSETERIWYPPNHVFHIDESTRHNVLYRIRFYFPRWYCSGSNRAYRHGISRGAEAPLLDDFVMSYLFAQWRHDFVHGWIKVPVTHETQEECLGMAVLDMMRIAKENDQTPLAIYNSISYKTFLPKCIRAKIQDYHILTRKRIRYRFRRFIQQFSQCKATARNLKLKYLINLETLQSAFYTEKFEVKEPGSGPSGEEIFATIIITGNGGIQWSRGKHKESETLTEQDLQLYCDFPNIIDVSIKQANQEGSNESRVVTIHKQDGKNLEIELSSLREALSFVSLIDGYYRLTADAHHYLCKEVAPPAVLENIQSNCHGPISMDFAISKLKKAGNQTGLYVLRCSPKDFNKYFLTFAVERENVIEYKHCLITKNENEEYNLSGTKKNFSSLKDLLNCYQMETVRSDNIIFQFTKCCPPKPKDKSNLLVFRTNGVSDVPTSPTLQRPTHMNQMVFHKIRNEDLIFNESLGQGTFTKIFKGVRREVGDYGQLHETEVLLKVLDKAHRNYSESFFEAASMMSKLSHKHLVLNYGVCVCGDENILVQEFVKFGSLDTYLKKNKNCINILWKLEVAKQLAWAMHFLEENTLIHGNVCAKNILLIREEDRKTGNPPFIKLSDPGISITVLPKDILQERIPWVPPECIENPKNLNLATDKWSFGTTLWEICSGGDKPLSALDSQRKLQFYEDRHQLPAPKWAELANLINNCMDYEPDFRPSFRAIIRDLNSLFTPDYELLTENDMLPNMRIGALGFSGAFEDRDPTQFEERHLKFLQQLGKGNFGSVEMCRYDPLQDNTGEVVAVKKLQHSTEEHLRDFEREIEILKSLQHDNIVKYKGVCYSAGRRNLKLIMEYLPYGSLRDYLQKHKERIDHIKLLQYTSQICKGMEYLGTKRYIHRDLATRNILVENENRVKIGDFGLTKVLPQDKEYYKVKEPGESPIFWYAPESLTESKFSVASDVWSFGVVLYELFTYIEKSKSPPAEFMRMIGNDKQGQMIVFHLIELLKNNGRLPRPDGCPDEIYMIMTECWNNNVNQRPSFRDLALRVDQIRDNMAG

Rattus norvegicus [3] = test: AUC (0 to t) in Sprague-Dawley rat at 5 mg/kg, iv after 0.08 to 24 hrs by LC-MS/MS method; format: ADME, organism-based; set-up: time upper 24 hr, time lower 0.08 hr, dose 5 mg/kg, route intravenous; conditions: in vivo
In short: (§1)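 Male Sprague Dawley rats, 7-8 weeks old, n=4 per group. IV dose 5 mg/kg free base in 10% ethanol/90% PEG400; oral dose 10 mg/kg as corn oil suspension after 16 h fast. Blood taken 0.08-24 h (IV) or 0.25-24 h (PO). Plasma diluted in acetonitrile with internal standard, analysed by LC-MS/MS, parameters by non-compartmental analysis.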

Rattus norvegicus [4] = test: AUC (0 to t) in Sprague-Dawley rat at 10 mg/kg, po after 0.25 to 24 hrs by LC-MS/MS method; format: ADME, organism-based; set-up: time lower 0.25 hr, dose 10 mg/kg, time upper 24 hr, route oral; conditions: in vivo; in short: as §1
[5] = MRT in Sprague-Dawley rat at 10 mg/kg, po after 0.25 to 24 hrs by LC-MS/MS method; format: ADME, organism-based; conditions: in vivo; in short: as §1
[6] = Oral bioavailability in Sprague-Dawley rat at 10 mg/kg after 0.25 to 24 hrs by LC-MS/MS method; format: ADME, organism-based; conditions: in vivo
In short: (§2)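 Male Sprague Dawley rats, 7–8 weeks old, n=4, fasted 16 h. Free base given at 10 mg/kg po as a corn oil suspension (5 mL/kg); a 5 mg/kg iv arm used 10% ethanol/90% PEG400. Plasma sampled 0.25–24 h, acetonitrile-precipitated with internal standard, and measured by LC-MS/MS. Parameters derived by non-compartmental analysis.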

[7] = biological target: T1, Tyrosine-protein kinase JAK2; test: Inhibition of human JAK2 at 10 uM using KTFCGTPEYLAPEVRREPRILSEEEQEMFRDFDYIADWC as substrate after 40 mins in presence of [gamma-33P-ATP] by scintillation counting method relative to control
[8] = Half life in Sprague-Dawley rat at 10 mg/kg, po after 0.25 to 24 hrs by LC-MS/MS method; format: ADME, organism-based; conditions: in vivo; in short: as §1
[9] = Half life in Sprague-Dawley rat at 5 mg/kg, iv after 0.08 to 24 hrs by LC-MS/MS method; format: ADME, organism-based; conditions: in vivo; in short: as §1
Rattus norvegicus [10] = test: Antiarthritic activity in adjuvant-induced SPF LEW/SsNSlc rat arthritis model assessed as paw thickness at 10 mg/kg, po qd measured on day 14; format: functional
In short: (§3)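 Lewis rats were 10 weeks old after 2 weeks acclimation. Immunized s.c. at the tail base with 0.1 mL complete Freund's adjuvant containing 10 mg/mL heat-killed mycobacterium. From day 12 post-immunization (day 1), n=10 per group, oral dosing once daily for 14 days, vehicle corn oil. Clinical score and hind paw measured twice weekly.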

[11] = Cmax in Sprague-Dawley rat at 10 mg/kg, po after 0.25 to 24 hrs by LC-MS/MS method; format: ADME, organism-based; set-up: dose 10 mg/kg, route oral; conditions: in vivo; in short: as §1
[12] = MRT in Sprague-Dawley rat at 5 mg/kg, iv after 0.08 to 24 hrs by LC-MS/MS method; format: ADME, organism-based; conditions: in vivo; in short: as §1
Rattus norvegicus [13] = test: Antiarthritic activity in adjuvant-induced SPF LEW/SsNSlc rat arthritis model assessed as paw thickness at 5 mg/kg, po qd measured on 14 days; format: functional; in short: as §3
Rattus norvegicus [14] = test: Antiarthritic activity in adjuvant-induced SPF LEW/SsNSlc rat arthritis model assessed as paw thickness at 20 mg/kg, po qd measured on day 14; format: functional; in short: as §3
[15] = biological target: Voltage-gated inwardly rectifying potassium channel KCNH2 (Homo sapiens, UniProt Q12809); test: Inhibition of human ERG expressed in HEK293 cells after 5 mins by automated planar patch clamp method; format: cell-based
Sequence of Voltage-gated inwardly rectifying potassium channel KCNH2 (Q12809 whole entry): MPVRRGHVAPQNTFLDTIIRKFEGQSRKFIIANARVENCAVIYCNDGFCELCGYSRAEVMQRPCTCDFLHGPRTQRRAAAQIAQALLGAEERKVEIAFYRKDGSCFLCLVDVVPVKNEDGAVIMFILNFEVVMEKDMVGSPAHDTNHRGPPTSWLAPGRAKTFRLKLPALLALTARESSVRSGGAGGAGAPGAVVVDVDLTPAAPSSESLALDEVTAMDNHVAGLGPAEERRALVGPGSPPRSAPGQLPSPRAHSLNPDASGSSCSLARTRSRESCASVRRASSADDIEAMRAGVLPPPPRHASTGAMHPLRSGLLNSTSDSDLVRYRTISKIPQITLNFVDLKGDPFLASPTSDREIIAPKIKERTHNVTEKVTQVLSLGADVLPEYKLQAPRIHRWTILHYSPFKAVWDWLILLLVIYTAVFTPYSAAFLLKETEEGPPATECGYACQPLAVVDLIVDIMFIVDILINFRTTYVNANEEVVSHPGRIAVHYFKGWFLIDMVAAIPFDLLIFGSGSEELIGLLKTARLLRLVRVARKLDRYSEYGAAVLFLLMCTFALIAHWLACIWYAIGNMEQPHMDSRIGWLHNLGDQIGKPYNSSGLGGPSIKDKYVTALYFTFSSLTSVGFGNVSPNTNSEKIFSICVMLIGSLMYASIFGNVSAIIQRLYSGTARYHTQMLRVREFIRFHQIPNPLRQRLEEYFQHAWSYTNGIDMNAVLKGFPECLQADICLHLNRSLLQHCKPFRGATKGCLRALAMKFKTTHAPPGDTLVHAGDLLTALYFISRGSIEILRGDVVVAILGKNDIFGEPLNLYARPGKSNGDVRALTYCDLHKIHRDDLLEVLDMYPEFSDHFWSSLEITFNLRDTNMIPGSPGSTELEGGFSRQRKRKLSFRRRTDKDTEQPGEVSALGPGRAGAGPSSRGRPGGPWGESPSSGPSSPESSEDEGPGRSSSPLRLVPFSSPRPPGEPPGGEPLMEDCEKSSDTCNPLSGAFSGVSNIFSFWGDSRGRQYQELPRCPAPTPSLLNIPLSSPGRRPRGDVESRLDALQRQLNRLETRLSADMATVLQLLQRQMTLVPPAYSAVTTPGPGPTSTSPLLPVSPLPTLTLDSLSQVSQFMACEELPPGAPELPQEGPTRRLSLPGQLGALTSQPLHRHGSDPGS

[16] = Tmax in Sprague-Dawley rat at 10 mg/kg, po after 0.25 to 24 hrs by LC-MS/MS method; format: ADME, organism-based; conditions: in vivo; in short: as §2

Sequence of Tyrosine-protein kinase JAK1 (P23458 whole entry): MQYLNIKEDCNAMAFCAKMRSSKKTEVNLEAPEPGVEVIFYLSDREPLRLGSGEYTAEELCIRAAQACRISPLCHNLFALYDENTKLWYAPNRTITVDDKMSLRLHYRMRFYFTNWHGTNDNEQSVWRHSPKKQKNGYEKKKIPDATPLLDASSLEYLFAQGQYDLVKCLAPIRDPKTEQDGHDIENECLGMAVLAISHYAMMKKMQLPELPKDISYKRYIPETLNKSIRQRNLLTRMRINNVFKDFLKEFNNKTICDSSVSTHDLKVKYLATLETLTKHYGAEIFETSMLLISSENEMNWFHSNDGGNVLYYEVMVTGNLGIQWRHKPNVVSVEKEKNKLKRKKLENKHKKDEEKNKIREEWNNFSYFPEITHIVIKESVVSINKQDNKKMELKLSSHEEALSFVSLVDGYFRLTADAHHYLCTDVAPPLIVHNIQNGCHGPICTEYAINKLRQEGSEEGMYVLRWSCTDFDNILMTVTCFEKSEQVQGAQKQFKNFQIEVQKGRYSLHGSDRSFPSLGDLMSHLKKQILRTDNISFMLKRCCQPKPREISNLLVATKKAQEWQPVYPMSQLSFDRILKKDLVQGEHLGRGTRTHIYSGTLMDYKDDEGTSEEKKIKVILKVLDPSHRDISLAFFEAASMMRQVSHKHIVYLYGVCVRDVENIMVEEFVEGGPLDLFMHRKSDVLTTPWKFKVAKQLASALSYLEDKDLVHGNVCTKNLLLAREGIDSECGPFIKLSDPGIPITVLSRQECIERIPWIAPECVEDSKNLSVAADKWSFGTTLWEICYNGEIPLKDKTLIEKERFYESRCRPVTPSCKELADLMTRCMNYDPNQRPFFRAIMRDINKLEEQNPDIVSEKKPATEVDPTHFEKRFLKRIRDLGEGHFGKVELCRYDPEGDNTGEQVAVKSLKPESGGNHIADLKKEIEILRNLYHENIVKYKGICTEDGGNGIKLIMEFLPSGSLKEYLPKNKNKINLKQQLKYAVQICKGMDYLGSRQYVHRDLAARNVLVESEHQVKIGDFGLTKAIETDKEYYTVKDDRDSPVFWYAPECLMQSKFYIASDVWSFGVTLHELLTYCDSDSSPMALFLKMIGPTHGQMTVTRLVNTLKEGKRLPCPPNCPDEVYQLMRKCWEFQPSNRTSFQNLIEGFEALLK

IC50 [1] [nM] | IC50 [2] [nM] | AUCt (Rattus norvegicus [3]) [ng·h/mL] | AUCt (Rattus norvegicus [4]) [ng·h/mL] | MRT [5] [h] | bioavailability [6] [%] | inhibition at 10 µM [7] [%] | half-life [8] [h] | half-life [9] [h] | Cmax [11] [ng/mL] | MRT [12] [h] | Tmax [16] [h] | Structure (SMILES) | Activity (Rattus norvegicus [10]) [mm] | Activity (Rattus norvegicus [13]) [mm] | Activity (Rattus norvegicus [14]) [mm] | IC50 [15] [nM]
7.2 | 180 | – | – | – | – | – | – | – | – | – | – | CCS(=O)(=O)N1C[C@H](N(C)c2ncnc3[nH]ccc23)C2(CC2)C1 | – | – | – | –
– | – | 900 | 1900 | 3.1 | 110 | 90 | 2.1 | 1.2 | 1000 | 1.1 | 0.3 | CN(c1ncnc2[nH]ccc12)[C@H]1CN(C(=O)CC#N)CC12CC2 | 10.21 | 10.33 | 10.2 | 120000
